For test [1], the target named is Proto-oncogene tyrosine-protein kinase Src (Homo sapiens) (UniProt P12931). The test is described as follows: Inhibition of N-terminal GST-tagged full length human SRC cytoplasmic domain (1 to 536 residues) expressed in baculovirus expression system at 1 uM using FAM-labeled peptide as substrate after 10 mins by mobility shift assay relative to control. The gist of the method:
(§1)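 Caliper mobility-shift kinase assay. Kinase in kinase base buffer was preincubated with compound for 10 min at room temperature. FAM-labelled peptide and ATP at Km were then added, and the reaction ran at 28 °C until quenched with buffer. Screening concentration was 1 µM. Percent inhibition = (max − conversion)/(max − min) × 100, with DMSO as max and a low control as min.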

Test [2] has as its target High affinity nerve growth factor receptor (Homo sapiens) (UniProt P04629). Description: Inhibition of N-terminal GST-tagged human TRKA cytoplasmic domain (436 to 790 residues) expressed in baculovirus expression system at 1 uM using FAM-labeled peptide as substrate after 10 mins by mobility shift assay relative to control. Put shortly:
as §1

Test [3] has as its target Mast/stem cell growth factor receptor Kit (Homo sapiens) (UniProt P10721). The test is described as follows: Inhibition of recombinant human N-terminal GST-tagged c-KIT (544 to end residues) expressed in baculovirus infected Sf21 cells at 1 uM using FAM-labeled peptide as substrate after 10 mins by mobility shift assay relative to control. The gist of the method: as §1

The target in test [4] is Hepatocyte growth factor receptor (Homo sapiens) (UniProt P08581). The test is described as follows: Inhibition of N-terminal GST-tagged human MET cytoplasmic domain (956 to 1390 residues) expressed in baculovirus expression system at 1 uM using FAM-labeled peptide as substrate after 10 mins by mobility shift assay relative to control. The gist of the method:
as §1

Test [5] deals with RAC-alpha serine/threonine-protein kinase (Homo sapiens) (UniProt P31749). Description: Inhibition of recombinant human N-terminal His-tagged full length human AKT1 (1 to 480 residues) expressed in baculovirus infected Sf9 insect cells at 1 uM using FAM-labeled peptide as substrate after 10 mins by mobility shift assay relative to control. Put shortly: as §1
Test [6] addresses Proto-oncogene tyrosine-protein kinase receptor Ret (Homo sapiens) (UniProt P07949). The test is described as follows: Inhibition of N-terminal GST-tagged human RET cytoplasmic domain (658 to 1114 residues) expressed in baculovirus expression system at 1 uM using FAM-labeled peptide as substrate after 10 mins by mobility shift assay relative to control. Put shortly: as §1
Test [7] has as its target Vascular endothelial growth factor receptor 2 (Homo sapiens) (UniProt P35968). Description: Inhibition of N-terminal GST-tagged human KDR cytoplasmic domain (790 to 1356 residues) expressed in baculovirus expression system at […] using FAM-labeled peptide as substrate after 10 mins by mobility shift assay relative to control. Put shortly:
as §1

The target in test [8] is Tyrosine-protein kinase JAK1 (Homo sapiens) (UniProt P23458). The test is described as follows: Inhibition of human N-terminal GST-tagged JAK1 catalytic domain (850 to 1154 residues) expressed in baculovirus expression system at 1 uM using FAM-labeled peptide as substrate after 10 mins by mobility shift assay relative to control. The gist of the method:
as §1

In test [9] the target is Serine/threonine-protein kinase PAK 2 (Homo sapiens) (UniProt Q13177). The test is described as follows: Inhibition of human N-terminal GST-tagged full length PAK2 (1 to 524 residues) expressed in baculovirus expression system at 1 uM using FAM-labeled peptide as substrate after 10 mins by mobility shift assay relative to control. The gist of the method: as §1
Chain of Serine/threonine-protein kinase PAK 2 (Homo sapiens) (Q13177 whole entry, the tested form may be a part): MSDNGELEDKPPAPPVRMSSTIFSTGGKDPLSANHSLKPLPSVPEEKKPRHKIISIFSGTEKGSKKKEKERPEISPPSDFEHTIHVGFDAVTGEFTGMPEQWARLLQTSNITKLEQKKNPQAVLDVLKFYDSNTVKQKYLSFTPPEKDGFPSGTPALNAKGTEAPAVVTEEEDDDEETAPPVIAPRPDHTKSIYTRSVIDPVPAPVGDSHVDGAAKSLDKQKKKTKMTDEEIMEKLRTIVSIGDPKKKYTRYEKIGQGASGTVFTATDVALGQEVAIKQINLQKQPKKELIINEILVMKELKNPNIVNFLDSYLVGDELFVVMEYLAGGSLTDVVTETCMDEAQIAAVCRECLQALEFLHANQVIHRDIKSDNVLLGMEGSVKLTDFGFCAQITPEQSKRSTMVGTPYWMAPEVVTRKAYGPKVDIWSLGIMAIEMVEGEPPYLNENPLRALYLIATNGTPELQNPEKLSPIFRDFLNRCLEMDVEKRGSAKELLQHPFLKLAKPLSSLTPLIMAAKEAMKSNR
The target of test [10] is Vascular endothelial growth factor receptor 1 (Homo sapiens) (UniProt P17948). Description: Inhibition of recombinant human GST-tagged FLT1 cytoplasmic domain (781 to 1338 residues) expressed in baculovirus expression system at 1 uM using FAM-labeled peptide as substrate after 10 mins by mobility shift assay relative to control. Put shortly: as §1
Test [11] addresses Platelet-derived growth factor receptor beta (Homo sapiens) (UniProt P09619). Description: Inhibition of N-terminal GST-tagged human PDGFRbeta cytoplasmic domain (557 to 1106 residues) expressed in baculovirus expression system at 1 uM using FAM-labeled peptide as substrate after 10 mins by mobility shift assay relative to control. Put shortly:
as §1

For test [12], the target named is Fibroblast growth factor receptor 4 (Homo sapiens) (UniProt P22455). The test is described as follows: Inhibition of N-terminal GST-tagged human FGFR4 cytoplasmic domain (460 to 802 residues) expressed in baculovirus expression system at 1 uM using FAM-labeled peptide as substrate after 10 mins by mobility shift assay relative to control. Put shortly:
as §1

Test [13] deals with T1, Mitogen-activated protein kinase kinase kinase kinase 2 (Homo sapiens) (UniProt Q12851).
T1 sequence (whole entry): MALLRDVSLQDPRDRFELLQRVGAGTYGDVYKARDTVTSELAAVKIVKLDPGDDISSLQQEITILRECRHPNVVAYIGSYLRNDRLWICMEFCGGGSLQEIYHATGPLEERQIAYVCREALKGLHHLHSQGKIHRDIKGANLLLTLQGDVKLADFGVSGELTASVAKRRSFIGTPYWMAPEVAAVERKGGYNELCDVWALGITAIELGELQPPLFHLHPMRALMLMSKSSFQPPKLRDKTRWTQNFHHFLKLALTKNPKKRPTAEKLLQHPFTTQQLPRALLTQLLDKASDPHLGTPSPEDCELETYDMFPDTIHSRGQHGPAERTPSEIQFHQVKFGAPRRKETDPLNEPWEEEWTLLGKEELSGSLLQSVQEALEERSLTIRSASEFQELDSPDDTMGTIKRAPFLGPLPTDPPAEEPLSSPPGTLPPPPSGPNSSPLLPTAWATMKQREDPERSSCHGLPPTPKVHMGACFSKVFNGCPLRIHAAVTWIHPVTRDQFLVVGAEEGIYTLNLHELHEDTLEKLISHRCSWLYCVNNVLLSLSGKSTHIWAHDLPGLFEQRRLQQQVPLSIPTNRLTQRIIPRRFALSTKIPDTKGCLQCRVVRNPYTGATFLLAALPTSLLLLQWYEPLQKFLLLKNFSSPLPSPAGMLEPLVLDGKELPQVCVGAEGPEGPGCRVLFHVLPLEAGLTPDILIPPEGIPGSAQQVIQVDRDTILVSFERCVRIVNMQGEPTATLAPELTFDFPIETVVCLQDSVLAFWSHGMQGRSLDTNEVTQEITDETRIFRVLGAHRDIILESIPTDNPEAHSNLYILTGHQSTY
Description: Inhibition of human N-terminal GST-tagged full length MAP4K2 (1 to 820 residues) expressed in baculovirus expression system at 1 uM using FAM-labeled peptide as substrate after 10 mins by mobility shift assay relative to control. The gist of the method: as §1

Test [14] has as its target Vascular endothelial growth factor receptor 3 (Homo sapiens) (UniProt P35916). Description: Inhibition of recombinant human GST-tagged FLT4 cytoplasmic domain (800 to 1297 residues) expressed in baculovirus expression system at 1 uM using FAM-labeled peptide as substrate after 10 mins by mobility shift assay relative to control. The gist of the method: as §1
Test [15] concerns the target Receptor-type tyrosine-protein kinase FLT3 (Homo sapiens) (UniProt P36888). Description: Inhibition of human N-terminal GST-tagged FLT3 cytoplasmic domain (564 to 993 residues) expressed in baculovirus expression system at 1 uM using FAM-labeled peptide as substrate after 10 mins by mobility shift assay relative to control. Put shortly:
as §1

Test [16] has as its target Fibroblast growth factor receptor 1 (Homo sapiens) (UniProt P11362). The test is described as follows: Inhibition of N-terminal GST-tagged human FGFR1 cytoplasmic domain (398 to 822 residues) expressed in baculovirus expression system at 1 uM using FAM-labeled peptide as substrate after 10 mins by mobility shift assay relative to control. Put shortly:
as §1

Here are results for 6 compounds from ChEMBL document CHEMBL4265907, “Design, synthesis and pharmacological evaluation of N4,N6-disubstituted pyrimidine-4,6-diamine derivatives as potent EGFR inhibitors in non-small cell lung cancer” (Eur J Med Chem, 2018).

Chain of Hepatocyte growth factor receptor (Homo sapiens) (P08581 whole entry, the tested form may be a part): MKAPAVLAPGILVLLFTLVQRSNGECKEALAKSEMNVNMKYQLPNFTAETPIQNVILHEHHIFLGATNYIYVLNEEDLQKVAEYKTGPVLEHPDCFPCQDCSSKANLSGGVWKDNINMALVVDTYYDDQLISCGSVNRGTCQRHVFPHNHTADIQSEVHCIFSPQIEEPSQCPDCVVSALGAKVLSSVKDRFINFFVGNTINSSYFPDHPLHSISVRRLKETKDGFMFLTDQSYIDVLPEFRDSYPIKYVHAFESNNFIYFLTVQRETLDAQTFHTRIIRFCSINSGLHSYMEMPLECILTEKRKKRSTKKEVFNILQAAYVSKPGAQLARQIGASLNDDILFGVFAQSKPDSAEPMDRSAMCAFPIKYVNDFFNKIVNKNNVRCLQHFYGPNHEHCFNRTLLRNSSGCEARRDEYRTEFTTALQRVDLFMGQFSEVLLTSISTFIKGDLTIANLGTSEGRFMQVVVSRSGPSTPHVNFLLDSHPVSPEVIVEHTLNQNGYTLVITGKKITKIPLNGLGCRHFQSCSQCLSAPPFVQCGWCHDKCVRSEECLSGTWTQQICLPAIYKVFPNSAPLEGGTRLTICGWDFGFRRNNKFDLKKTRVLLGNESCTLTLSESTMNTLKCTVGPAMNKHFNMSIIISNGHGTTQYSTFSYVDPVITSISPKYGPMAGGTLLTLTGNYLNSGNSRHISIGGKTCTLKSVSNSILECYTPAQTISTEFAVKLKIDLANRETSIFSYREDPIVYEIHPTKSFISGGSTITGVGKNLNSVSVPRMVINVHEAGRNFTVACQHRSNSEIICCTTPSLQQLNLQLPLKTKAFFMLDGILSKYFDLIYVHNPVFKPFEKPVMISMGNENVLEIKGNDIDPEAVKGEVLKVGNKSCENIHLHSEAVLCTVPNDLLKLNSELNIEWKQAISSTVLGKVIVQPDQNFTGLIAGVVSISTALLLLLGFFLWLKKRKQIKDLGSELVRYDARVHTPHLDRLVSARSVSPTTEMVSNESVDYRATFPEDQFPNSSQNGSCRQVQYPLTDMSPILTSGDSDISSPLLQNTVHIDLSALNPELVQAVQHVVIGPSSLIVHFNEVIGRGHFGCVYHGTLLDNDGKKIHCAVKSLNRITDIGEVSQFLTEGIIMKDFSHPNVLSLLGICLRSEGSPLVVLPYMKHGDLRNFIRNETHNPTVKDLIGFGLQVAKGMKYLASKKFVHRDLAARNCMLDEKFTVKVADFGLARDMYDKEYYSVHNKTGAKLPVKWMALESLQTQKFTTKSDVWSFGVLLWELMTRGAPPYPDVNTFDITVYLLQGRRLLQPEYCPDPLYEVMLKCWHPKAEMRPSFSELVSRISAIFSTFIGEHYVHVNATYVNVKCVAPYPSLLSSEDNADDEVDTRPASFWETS
Chain of Receptor-type tyrosine-protein kinase FLT3 (Homo sapiens) (P36888 whole entry, the tested form may be a part): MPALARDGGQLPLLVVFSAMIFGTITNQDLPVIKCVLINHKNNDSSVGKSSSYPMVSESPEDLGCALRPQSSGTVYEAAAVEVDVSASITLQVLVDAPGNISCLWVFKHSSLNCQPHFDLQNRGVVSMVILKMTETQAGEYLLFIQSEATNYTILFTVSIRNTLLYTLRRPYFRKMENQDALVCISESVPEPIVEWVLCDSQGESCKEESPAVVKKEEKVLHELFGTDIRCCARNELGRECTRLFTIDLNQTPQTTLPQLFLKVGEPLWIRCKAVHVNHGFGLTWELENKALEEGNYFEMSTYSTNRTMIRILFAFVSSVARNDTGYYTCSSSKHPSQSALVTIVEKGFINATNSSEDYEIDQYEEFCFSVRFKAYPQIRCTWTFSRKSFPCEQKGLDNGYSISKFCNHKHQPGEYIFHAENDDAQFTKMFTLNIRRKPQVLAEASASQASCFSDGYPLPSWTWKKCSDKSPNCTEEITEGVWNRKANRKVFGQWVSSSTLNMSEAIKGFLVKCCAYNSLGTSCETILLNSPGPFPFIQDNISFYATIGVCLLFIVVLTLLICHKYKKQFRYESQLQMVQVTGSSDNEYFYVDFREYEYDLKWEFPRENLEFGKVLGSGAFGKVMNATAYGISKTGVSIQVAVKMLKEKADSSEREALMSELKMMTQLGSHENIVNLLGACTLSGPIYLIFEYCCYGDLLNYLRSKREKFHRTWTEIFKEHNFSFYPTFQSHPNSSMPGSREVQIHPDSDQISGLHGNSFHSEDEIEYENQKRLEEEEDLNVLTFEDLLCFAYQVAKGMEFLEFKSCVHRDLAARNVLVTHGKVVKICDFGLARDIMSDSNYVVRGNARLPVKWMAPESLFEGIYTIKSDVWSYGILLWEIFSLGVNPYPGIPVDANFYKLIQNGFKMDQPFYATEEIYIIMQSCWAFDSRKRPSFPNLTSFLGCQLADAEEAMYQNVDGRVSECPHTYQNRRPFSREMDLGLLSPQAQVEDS
Chain of High affinity nerve growth factor receptor (Homo sapiens) (P04629 33-796 limits assumed): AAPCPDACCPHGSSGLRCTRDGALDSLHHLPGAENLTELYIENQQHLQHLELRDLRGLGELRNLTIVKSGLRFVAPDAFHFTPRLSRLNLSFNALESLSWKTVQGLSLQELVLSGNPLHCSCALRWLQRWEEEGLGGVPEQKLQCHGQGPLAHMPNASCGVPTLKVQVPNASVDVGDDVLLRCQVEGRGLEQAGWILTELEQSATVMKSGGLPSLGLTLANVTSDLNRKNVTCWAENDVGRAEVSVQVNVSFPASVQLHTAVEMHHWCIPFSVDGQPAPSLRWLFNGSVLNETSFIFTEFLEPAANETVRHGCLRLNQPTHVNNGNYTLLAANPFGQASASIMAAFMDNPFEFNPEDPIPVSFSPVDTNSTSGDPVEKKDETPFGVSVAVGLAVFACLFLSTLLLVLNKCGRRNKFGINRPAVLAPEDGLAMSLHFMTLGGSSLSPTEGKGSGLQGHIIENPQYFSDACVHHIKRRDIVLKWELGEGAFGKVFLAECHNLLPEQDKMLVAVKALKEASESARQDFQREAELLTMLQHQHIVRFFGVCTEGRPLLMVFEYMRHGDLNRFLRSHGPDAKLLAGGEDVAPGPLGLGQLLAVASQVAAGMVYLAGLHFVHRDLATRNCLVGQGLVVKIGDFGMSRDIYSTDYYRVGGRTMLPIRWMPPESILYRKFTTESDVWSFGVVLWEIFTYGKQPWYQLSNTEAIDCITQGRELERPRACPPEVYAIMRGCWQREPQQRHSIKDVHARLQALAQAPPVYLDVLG
Chain of Vascular endothelial growth factor receptor 3 (Homo sapiens) (P35916 whole entry, the tested form may be a part): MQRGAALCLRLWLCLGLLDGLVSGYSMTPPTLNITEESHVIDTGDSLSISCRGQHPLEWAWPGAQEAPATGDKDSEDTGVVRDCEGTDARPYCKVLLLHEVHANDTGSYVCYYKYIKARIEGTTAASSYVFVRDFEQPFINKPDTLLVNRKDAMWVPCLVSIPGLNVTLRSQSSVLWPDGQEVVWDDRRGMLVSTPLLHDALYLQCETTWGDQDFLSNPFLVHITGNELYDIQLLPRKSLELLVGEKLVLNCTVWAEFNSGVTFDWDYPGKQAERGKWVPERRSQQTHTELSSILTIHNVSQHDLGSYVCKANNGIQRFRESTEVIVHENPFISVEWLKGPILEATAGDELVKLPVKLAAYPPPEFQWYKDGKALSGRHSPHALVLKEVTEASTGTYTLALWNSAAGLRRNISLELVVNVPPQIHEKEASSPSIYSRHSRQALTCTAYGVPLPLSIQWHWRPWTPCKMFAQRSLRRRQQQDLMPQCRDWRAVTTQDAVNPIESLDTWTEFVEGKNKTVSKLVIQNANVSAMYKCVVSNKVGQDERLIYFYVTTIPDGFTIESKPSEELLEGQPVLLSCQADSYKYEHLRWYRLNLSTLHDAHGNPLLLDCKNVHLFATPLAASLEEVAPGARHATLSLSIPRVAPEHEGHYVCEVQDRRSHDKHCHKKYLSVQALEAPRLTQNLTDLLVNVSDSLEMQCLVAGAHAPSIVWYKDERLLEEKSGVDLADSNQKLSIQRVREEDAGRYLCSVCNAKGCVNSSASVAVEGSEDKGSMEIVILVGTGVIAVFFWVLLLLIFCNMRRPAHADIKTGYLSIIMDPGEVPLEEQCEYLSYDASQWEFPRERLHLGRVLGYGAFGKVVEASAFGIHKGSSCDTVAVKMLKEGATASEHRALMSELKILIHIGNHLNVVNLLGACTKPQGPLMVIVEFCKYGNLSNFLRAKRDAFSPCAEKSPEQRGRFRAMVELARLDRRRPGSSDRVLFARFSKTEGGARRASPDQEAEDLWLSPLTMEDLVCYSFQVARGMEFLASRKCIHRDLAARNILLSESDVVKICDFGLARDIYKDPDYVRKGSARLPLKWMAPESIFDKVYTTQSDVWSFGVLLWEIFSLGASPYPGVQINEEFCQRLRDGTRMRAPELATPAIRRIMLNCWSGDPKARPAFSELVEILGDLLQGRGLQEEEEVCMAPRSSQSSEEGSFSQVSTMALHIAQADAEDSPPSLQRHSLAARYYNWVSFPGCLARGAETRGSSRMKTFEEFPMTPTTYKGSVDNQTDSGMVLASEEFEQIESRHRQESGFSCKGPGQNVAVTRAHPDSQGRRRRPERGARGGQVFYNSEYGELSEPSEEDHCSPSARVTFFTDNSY

A word on the inhibition: it is the change of the read-out against control, counted positive when it falls. Regarding `COc1ccc(Nc2cc(NC(=O)c3ccccc3)ncn2)cc1`, the inhibition is 27.7% in test [1]; 5.6% in test [2]; 26% in [3]; 3.3% in [4]; -3.4% in test [5]; 2.9% in [6]. The inhibition in [7] is 12.4%; in [8] it was -0.8%; in [9], 13.4%; in test [10], 2.3%; in test [11] it was 29.4%; in [12], 1.8%. Besides, the inhibition was -3.2% in [13], 21.6% in test [14], 6.9% in test [15] and -1.6% in [16].
As to `O=C(O)CCCC(=O)Nc1cc(N2CCOCC2)ncn1`, the inhibition is 11.7% in test [1]; 6% in test [2]; -4.4% in test [3]; 9.2% in test [4]; -3% in test [5]; 8.5% in test [6]. Moreover, the inhibition in test [7] is 14.4%; in [8], -2.4%; in [9], 9.4%; in [10] it was -9.5%; in test [11] it was 10%; in [12], 4%. Also, the inhibition is 3.3% in [13], 9.5% in [14], 16.4% in test [15] and 5.6% in test [16].
In the case of `CCOC(=O)c1ccc(Nc2cc(NC(=O)CCCC(=O)O)ncn2)cc1`, the inhibition in test [1] was found to be 11.4%; in test [2], 8.4%; in test [3], 5.9%; in [4], 4.4%; in test [5], 4.7%; in test [6], 10.4%. Also, the inhibition in test [7] was -1.4%; in test [8], -3.1%; in test [9], 15.7%; in test [10], 2.9%; in test [11] it was 24.2%; in [12], -0.6%. The inhibition in test [13] stood at 5.5%; in test [14] it was 28.2%; in [15], 11.5%; in [16], 5.6%.
Regarding `COc1cccc(Nc2cc(Nc3cc(OC)ccc3OC)ncn2)c1`, the inhibition in test [1] is 33.2%; in test [2], 6.8%; in test [3] it was 0.4%; in [4], 7.2%; in test [5] it was -2.1%; in test [6] it was 16.3%. In addition, the inhibition in test [7] was 7.3%; in test [8] it was -1.4%; in [9] it was 4.7%; in [10], 18.1%; in [11], 30.4%; in test [12], 4.8%. Also, the inhibition in [13] worked out at 5.4%; in test [14], 47.3%; in test [15], 59.1%; in test [16], 4.8%.
For `O=C(O)CCCC(=O)Nc1cc(Nc2cccc(Cl)c2)ncn1`, the inhibition in test [1] is 83.7%; in [2], 9.6%; in [3] it was 13.3%; in [4] it was 4%; in [5], 0%; in test [6] it was 16.8%. Also, the inhibition is 8.5% in test [7]; -1% in test [8]; 16.9% in [9]; 12.3% in test [10]; 74.1% in test [11]; 8.8% in [12]. Besides, the inhibition in test [13] came to 9.2%; in [14], 29.4%; in test [15] it was 35.5%; in test [16], 13.5%.
On to `COc1cccc(Nc2cc(NC(=O)CCCC(=O)O)ncn2)c1`, for which the inhibition in [1] was 16.6%; in [2], 18.8%; in test [3], 13.3%; in [4] it was 12%; in test [5] it was 6.8%; in [6], 7.7%. For the same compound, the inhibition in test [7] was 10.5%; in test [8], -0.7%; in test [9] it was 18.9%; in test [10] it was 11.8%; in [11], 10.3%; in test [12], 21.6%. Moreover, the inhibition came to 10.5% in test [13], 29.4% in test [14], 10.5% in test [15] and 24% in test [16].
